Results: ChEMBL document CHEMBL1122839, “Synthesis and antidiarrheal activity of N-(aminoiminomethyl)-1H-pyrrole-1-acetamides related to guanfacine” (1985)
Several values for one entry are separate records, joined by “and”; a condition that tells them apart may be missing. Identical values can stand only once. Activity calls are given as the source filed them. The rule behind the calls is not given here.

Columns and labels:
Rattus norvegicus [1] = test: Percent inhibition of caster oil induced diarrhea in rats at a dose of 30 mg/kg peroral administration after 6 hours; NS=Not significant; type: functional, organism-based; parameters: dose 30 mg/kg
Rattus norvegicus [2] = test: Percent inhibition of caster oil induced diarrhea in rats at a dose of 30 mg/kg peroral administration after 2 hours; type: functional; conditions: route oral
Rattus norvegicus [3] = test: Cardiovascular activity in normotensive rats after oral administration of 30 mg/kg after 2 hr; type: functional
In short: (§1)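 Female normotensive rats with left carotid artery cannulae placed under anaesthesia. The next day they received the test substance orally in 0.5% hydroxymethylcellulose/0.9% saline (10 mL/kg), or vehicle alone. Systolic blood pressure was measured from the cannula, and heart rate from the pressure-triggered tachometer, predose and at 1, 2, 4 and 6 h. Values are means; significance was judged against predose values.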

Rattus norvegicus [4] = test: Cardiovascular activity in normotensive rats at a dose of 30 mg/kg oral administration after 1 hr; type: functional; in short: as §1
Rattus norvegicus [5] = test: Percent inhibition of caster oil induced diarrhea in rats at a dose of 30 mg/kg peroral administration after 6 hours; type: functional; conditions: Rattus norvegicus, po, 6 h
Rattus norvegicus [6] = test: Cardiovascular activity in normotensive rats after oral administration of 30 mg/kg after 4 hr; type: functional; in short: as §1
Rattus norvegicus [7] = test: Cardiovascular activity in normotensive rats at a dose of 30 mg/kg oral administration after 4 hr; type: functional; in short: as §1
Rattus norvegicus [8] = test: Cardiovascular activity in normotensive rats at a dose of 30 mg/kg oral administration after 2 hr; type: functional; in short: as §1
Rattus norvegicus [9] = test: Cardiovascular activity in normotensive rats after oral administration of 30 mg/kg after 1 hr; type: functional
In short: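 Female normotensive rats with left carotid artery cannulae implanted under anaesthesia; dosed orally the next day in 0.5% hydroxymethylcellulose/0.9% saline (10 mL/kg) or vehicle alone. Systolic blood pressure taken by pressure transducer before dosing and at 1, 2, 4, 6 h; heart rate from tachometer triggered by pressure signal. Mean values; significance versus predose.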

Rattus norvegicus [10] = test: Cardiovascular activity in normotensive rats at a dose of 30 mg/kg oral administration after 6 hr; type: functional; in short: as §1
Rattus norvegicus [11] = test: Percent inhibition of caster oil induced diarrhea in rats at a dose of 10 mg/kg peroral administration after 2 hours; type: functional; conditions: route oral
Rattus norvegicus [12] = test: Percent inhibition of caster oil induced diarrhea in rats at a dose of 10 mg/kg peroral administration after 6 hours; type: functional; conditions: route oral, 10 mg/kg
Rattus norvegicus [13] = test: Cardiovascular activity in normotensive rats after oral administration of 30 mg/kg after 6 hr; type: functional; in short: as §1
Rattus norvegicus [14] = test: Percent inhibition of caster oil induced diarrhea in rats at a dose of 30 mg/kg peroral administration after 2 hours; NS=Not significant; type: functional, organism-based; parameters: dose 30 mg/kg

Compound | inhibition (Rattus norvegicus [1]) | inhibition in vivo at 30 mg/kg (Rattus norvegicus [2]) | inhibition (Rattus norvegicus [14]) | further results
CC1C=C[C@@H](C)N1CC(=O)NC1=NCCN1 (some centres undefined) | inactive | 35% |  | 
C/N=C(\N)NC(=O)CN1C(C)C=C[C@H]1C (some centres undefined) | inactive | 88% |  | 
Cc1ccc(C)n1CC(=O)N=C(N)N.Cl |  | 96% |  | Systolic blood pressure (Rattus norvegicus [3]): 159 mmHg; Heart rate (Rattus norvegicus [4]): 175 beats min-1; inhibition in vivo at 30 mg/kg (Rattus norvegicus [5]): 96%; Systolic blood pressure (Rattus norvegicus [6]): 163 mmHg; Heart rate (Rattus norvegicus [7]): 218 beats min-1; Heart rate (Rattus norvegicus [8]): 218 beats min-1; Systolic blood pressure (Rattus norvegicus [9]): 193 mmHg; Heart rate (Rattus norvegicus [10]): 242 beats min-1; inhibition in vivo at 10 mg/kg (Rattus norvegicus [11]): 100%; Inhibition (Rattus norvegicus [12]): 75% and 97%; Systolic blood pressure (Rattus norvegicus [13]): 138 mmHg
CC1C=C[C@@H](C)N1C(=O)C(=O)N=C(N)N (some centres undefined) | inactive |  | inactive | 
CC1C=C[C@@H](C)N1C(C)C(=O)N=C(N)N (some centres undefined) | inactive |  | inactive | 
CC1C=C[C@@H](C)N1CCC(=O)N=C(N)N (some centres undefined) | inactive |  | inactive | 
CC1C=C[C@@H](C)N1CCN=C(N)N (some centres undefined) | inactive |  | inactive | 
